The source of these data is ChEMBL document CHEMBL1137372, “Structural investigation of the 7-chloro-3-hydroxy-1H-quinazoline-2,4-dione scaffold to obtain AMPA and kainate receptor selective antagonists. Synthesis, pharmacological, and molecular modeling studies” (J Med Chem, 2006).

A short description of experiment [1]: Displacement of [3H]KA from high affinity KA receptor in rat cortical membrane. The class given is cell membranes. In a few lines:
(§1)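 High- and low-affinity [3H]kainate binding to rat cortical membranes. Compounds were made up as a 1 mM stock in 50% DMSO and diluted in buffer. IC50s came from three or four displacement curves using four to six concentrations in triplicate, fitted with ALLFIT. Ki values are mean ± SEM of three or four determinations in triplicate.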
On the technique in general: Loss of bound radioactivity is the signal in a displacement assay; it reports binding, not function.

A further experiment has as its target Glutamate NMDA receptor. Kind of experiment: Displacement of [3H]glycine from Gly/NMDA receptor in rat cortical synaptic membrane. The format is cell membranes.
Experiment [2] deals with Glutamate receptor ionotropic, AMPA (Rattus norvegicus, UniProt P19490+P19491+P19492+P19493). Kind of experiment: Displacement of [3H]AMPA from AMPA receptor in rat cortical synaptic membrane. The format is cell membranes.
The target of experiment [3] is Glutamate NMDA receptor (Rattus norvegicus) (UniProt P35439+Q00959+Q00960+Q00961+Q62645+Q8VHN2+Q9R1M7). Kind of experiment: Displacement of [3H]glycine from Gly/NMDA receptor in rat cortical synaptic membrane at 100 uM. The format is cell membranes.
The species entered for experiment [4] is Rattus norvegicus. Kind of experiment: Displacement of [3H]KA from low affinity KA receptor in rat cortical membrane at 100 uM. The format is cell membranes. In a few lines: (§2)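 Rat cortical membranes were used for the high-affinity and low-affinity [3H]kainate binding assays, following earlier published methods. Test compound was made as a 1 mM stock in 50% DMSO and diluted in buffer. The value is percent inhibition of specific binding at 100 µM.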

In experiment [5] the target is Glutamate receptor ionotropic, AMPA (Rattus norvegicus) (UniProt P19491+P19492+P19493+P19490). Description: Displacement of [3H]AMPA from AMPA receptor in rat cortical synaptic membrane at 100 uM. The class given is cell membranes.
Experiment [6] deals with Glutamate receptor ionotropic, AMPA (Mus musculus, UniProt P23818+P23819+Q9Z2W8+Q9Z2W9). Kind of experiment: Antagonist activity against AMPA receptor assessed as inhibition of SAMPA-induced depolarization of mouse cortex.
A short description of experiment [7]: Antagonist activity against NMDA receptor assessed as inhibition of NMDA-induced depolarization in mouse cortex. The format is functional, tissue-based. The method, boiled down: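 Mouse cortical wedge preparation. Depolarization was evoked with 5 µM NMDA. The IC50 is the concentration giving 50% inhibition of the depolarization, as mean ± SEM of three separate determinations.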

For experiment [8], the species on record is Rattus norvegicus. Kind of experiment: Displacement of [3H]KA from high affinity KA receptor in rat cortical membrane at 100 uM. The format is cell membranes. The method, boiled down: as §2
In experiment [9] the test system is Mus musculus. Kind of experiment: Antinociceptive activity in mouse at 10 mg/kg, po measured as number of acetic acid-induced writhes by abdominal constriction assay. The format is functional, Abdomen.
Experiment [10] concerns Mus musculus. Kind of experiment: Antinociceptive activity in mouse at 1 mg/kg, po measured as number of acetic acid-induced writhes by abdominal constriction assay. The format is functional, Abdomen.
Experiment [11] deals with Mus musculus. Description: Activity against mouse motor coordination measured as number of falls from the rod in 30 sec by rotarod test at 20 mg/kg, po after 30 mins. The format is functional. In a few lines: (§3)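 Mice on a 3-cm rod rotating at 16 rpm, up to five at once. Drug dispersed in 1% sodium CMC and given po in 10 mL kg^-1 30 min before testing. Falls from the rod in 30 s were counted before treatment and at 30, 45 and 60 min after. Each value is the mean of eight mice.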
On the technique in general: The rotarod test checks motor coordination on a turning rod.

The subject of experiment [12] is Mus musculus. Description: Activity against mouse motor coordination measured as number of falls from the rod in 30 sec by rotarod test at 50 mg/kg, po after 30 mins. The class given is functional. In a few lines:
as §3

In experiment [13] the test system is Mus musculus. Kind of experiment: Activity against mouse motor coordination measured as number of falls from the rod in 30 sec by rotarod test at 50 mg/kg, po after 60 mins. The class given is functional. The method, boiled down: as §3
Experiment [14] has as its system Mus musculus. Kind of experiment: Activity against mouse motor coordination measured as number of falls from the rod in 30 sec by rotarod test at 20 mg/kg, po after 60 mins. The class given is functional. The method, boiled down:
as §3

Experiment [15] concerns Mus musculus. Description: Antinociceptive activity in mouse at 0.1 mg/kg, po measured as number of acetic acid-induced writhes by abdominal constriction assay. The class given is functional, Abdomen.
Experiment [16] in a line: Displacement of [3H]KA from low affinity KA receptor in rat cortical membrane. The format is cell membranes. The method, boiled down: as §1
For experiment [17], the system named is Mus musculus. Kind of experiment: Activity against mouse motor coordination measured as number of falls from the rod in 30 sec by rotarod test at 50 mg/kg, po after 45 mins. The class given is functional. The method, boiled down: as §3
Experiment [18] concerns Mus musculus. Description: Activity against mouse motor coordination measured as number of falls from the rod in 30 sec by rotarod test at 20 mg/kg, po after 45 mins. The class given is functional. The method, boiled down: as §3
Experiment [19] relates to Mus musculus. Kind of experiment: Antinociceptive activity in mouse at 5 mg/kg, po measured as number of acetic acid-induced writhes by abdominal constriction assay. The format is functional, Abdomen.

As a reminder, the IC50 is the concentration needed to halve the response being measured. Broadly, the Ki is a measure of affinity in units of concentration, obtained from inhibition or displacement. Read a low Ki as tighter binding. Broadly, the inhibition is the change of the read-out against control, counted positive when it falls. Read a high inhibition as a response far below the control.

`O=c1[nH]c2cc(Cl)ccc2c(=O)n1O` displayed an IC50 in experiment [1] of 140 µM. The same molecule registered a Ki at Glutamate NMDA receptor of 0.24 µM.

Consider `O=Cc1ccn(-c2cc3c(=O)n(O)c(=O)[nH]c3cc2Cl)c1`, for which the inhibition constant Ki was 4.2 µM in experiment [2] and 22.7 µM on Glutamate NMDA receptor. The molecule also registered a half-inhibitory concentration (IC50) in experiment [1] of 6.2 µM.

For the molecule `O=C(O)c1ccc(C(=O)Nc2cc3c(=O)n(O)c(=O)[nH]c3cc2Cl)cc1`, the inhibition is 40% in experiment [3], 0% in the experiment filed under Rattus norvegicus [4] and 29% in [5]. Moreover, the half-inhibitory concentration (IC50) in experiment [1] was found to be 12.9 µM.

For `O=c1[nH]c2cc(Cl)c(-n3cccc3)cc2c(=O)n1O`, the Ki was 16.6 µM in [2] and 1 µM on Glutamate NMDA receptor. For the same molecule, in [1], the IC50 is 8.2 µM.

As to `O=c1ccn(-c2cc3c(=O)n(O)c(=O)[nH]c3cc2Cl)cc1`, the IC50 in experiment [6] was 3.5 µM; in experiment [1] it was 4.1 µM; in [7], above 80 µM. In addition, the inhibition constant (Ki) in experiment [2] was 0.5 µM; at Glutamate NMDA receptor, 25 µM.

For `COC(=O)c1cccc(C(=O)Nc2cc3c(=O)n(O)c(=O)[nH]c3cc2Cl)c1`, the values for the inhibition (in experiment [3]; in the experiment filed under Rattus norvegicus [8]; in experiment [5]) were 32%, 20% and 35%, respectively.

Take `O=C(O)c1ccccc1C(=O)Nc1cc2c(=O)n(O)c(=O)[nH]c2cc1Cl`: in experiment [3], the inhibition turned out to be 40%. Besides, the Activity in the experiment on Mus musculus [9] was 24.5; in the experiment with Mus musculus [10], 26.1; in the experiment on Mus musculus [11], 3.3; in the experiment on Mus musculus [12], 4.8; in the experiment on Mus musculus [13], 3.2; in the experiment on Mus musculus [14], 1.7. Further, the Activity turned out to be 34.7 in the experiment on Mus musculus [15], 3.7 with Mus musculus [17] and 2.6 in the experiment on Mus musculus [18]. Also, the affinity in [2], expressed as Ki, was 16.5 µM. Besides, the IC50 in experiment [1] worked out at 0.62 µM; in experiment [16] it was 1.6 µM.

For `O=C(O)c1cccc(C(=O)Nc2cc3c(=O)n(O)c(=O)[nH]c3cc2Cl)c1`, the inhibition in experiment [3] worked out at 32%; in the experiment listed under Rattus norvegicus [4], 0%. This molecule had an inhibitory constant (Ki) in experiment [2] of 60 µM. In experiment [1], the half-inhibitory concentration (IC50) came out at 100 µM.

With `O=c1[nH]c2cc(Cl)c(-n3cnnc3)cc2c(=O)n1O`, the inhibition in experiment [3] is 47%. Besides, the values for the half-maximal inhibitory concentration (IC50) in experiment [6], in experiment [1] and in [7] were 4.6 µM, 7 µM and 84 µM, respectively.

With `COC(=O)c1ccc(C(=O)Nc2cc3c(=O)n(O)c(=O)[nH]c3cc2Cl)cc1`, the inhibition in [3] was determined as 10%; in the experiment filed under Rattus norvegicus [8], 28%; in experiment [5], 43%.

Consider `O=C(O)C(CCO)On1c(=O)[nH]c2cc(Cl)ccc2c1=O` (racemic), for which the inhibition is 40% in [3], 10% in the experiment filed under Rattus norvegicus [8] and 35% in [5].

Take `CN1CCc2c(-c3ccc(S(=O)(=O)N(C)C)cc3)cc3c(c2C1)NC(=O)/C3=N\OC(CCO)C(=O)O` (configuration not stated): the inhibitory constant (Ki) in experiment [2] is 0.043 µM; on Glutamate NMDA receptor, above 30 µM. This molecule also gave an IC50 in experiment [1] of 81 µM.

Regarding `CCOC(=O)COn1c(=O)[nH]c2cc(Cl)ccc2c1=O`, the inhibition in [3] is 0%; in the experiment filed under Rattus norvegicus [8], 5%; in experiment [5], 9%.

`N[C@@H](Cn1ccc(=O)n(Cc2ccccc2C(=O)O)c1=O)C(=O)O`: in [3], the inhibition stood at 20%. In experiment [2], this molecule yielded an inhibition constant (Ki) of 117 µM. Besides, the figures for the IC50 in [1] and in experiment [16] were 46 µM and 15 µM, respectively.

Molecule `O=C(O)c1ccn(-c2cc3c(=O)n(O)c(=O)[nH]c3cc2Cl)c1` gave an inhibition in [3] of 44%. This molecule yielded a Ki in experiment [2] of 1.3 µM. In experiment [1], the 50% inhibitory concentration (IC50) amounted to 13 µM.

For the molecule `O=C1OCCC1On1c(=O)[nH]c2cc(Cl)ccc2c1=O` (racemic), the inhibition in [3] is 37%; in the experiment listed under Rattus norvegicus [8], 11%; in experiment [5], 26%.

As to `O=C1CCC(=O)N1c1cc2c(=O)n(O)c(=O)[nH]c2cc1Cl`, the Ki in experiment [2] came out at 36 µM; on Glutamate NMDA receptor it was 88 µM. Further, the inhibition in the experiment listed under Rattus norvegicus [8] was found to be 44%.

On to `O=C1C=CCN1c1cc2c(=O)n(O)c(=O)[nH]c2cc1Cl`, for which the Ki was 6.2 µM in [2] and 42 µM on Glutamate NMDA receptor. In addition, the IC50 in [1] amounted to 10 µM.

In the case of `O=C(O)COn1c(=O)[nH]c2cc(Cl)ccc2c1=O`, the inhibition constant (Ki) in [2] was found to be 99 µM; on Glutamate NMDA receptor, 90 µM. Further, in the experiment filed under Rattus norvegicus [8], the inhibition was 5%.

In the experiment on Mus musculus [19], `O=C(O)Cc1ccccc1Nc1c(Cl)cccc1Cl` [DICLOFENAC] had an Activity of 18.2.

As for `O=C(O)CCC(=O)Nc1cc2c(=O)n(O)c(=O)[nH]c2cc1Cl`, the inhibition in experiment [3] was determined as 8%. In experiment [2], the affinity corresponds to a Ki of 8.4 µM. The same molecule registered an IC50 in [1] of 5.4 µM.

For `O=C(Nc1cc2c(=O)n(O)c(=O)[nH]c2cc1Cl)c1ccccc1`, the inhibition in experiment [3] was 33%. The molecule further came in with an inhibitory constant (Ki) in experiment [2] of 45 µM. The molecule further had an IC50 in experiment [1] of 52 µM.

On to `O=C(NCc1ccccc1)Nc1cc2c(=O)n(O)c(=O)[nH]c2cc1Cl`, for which the inhibition in experiment [3] turned out to be 27%; in the experiment filed under Rattus norvegicus [8], 32%; in [5], 33%.
